According to ChEMBL document CHEMBL1138195, “Highly chiral muscarinic ligands: the discovery of (2S,2'R,3'S,5'R)-1-methyl-2-(2-methyl-1,3-oxathiolan-5-yl)pyrrolidine 3-sulfoxide methyl iodide, a potent, functionally selective, M2 partial agonist” (J Med Chem, 2006):

How the values were obtained:
[1] = target: T1, Muscarinic acetylcholine receptor M5 (Homo sapiens, UniProt P08912); assay: Binding affinity to cloned human muscarinic M5 receptor expressed in CHO cells; format: cell-based
T1 sequence (P08912 whole entry): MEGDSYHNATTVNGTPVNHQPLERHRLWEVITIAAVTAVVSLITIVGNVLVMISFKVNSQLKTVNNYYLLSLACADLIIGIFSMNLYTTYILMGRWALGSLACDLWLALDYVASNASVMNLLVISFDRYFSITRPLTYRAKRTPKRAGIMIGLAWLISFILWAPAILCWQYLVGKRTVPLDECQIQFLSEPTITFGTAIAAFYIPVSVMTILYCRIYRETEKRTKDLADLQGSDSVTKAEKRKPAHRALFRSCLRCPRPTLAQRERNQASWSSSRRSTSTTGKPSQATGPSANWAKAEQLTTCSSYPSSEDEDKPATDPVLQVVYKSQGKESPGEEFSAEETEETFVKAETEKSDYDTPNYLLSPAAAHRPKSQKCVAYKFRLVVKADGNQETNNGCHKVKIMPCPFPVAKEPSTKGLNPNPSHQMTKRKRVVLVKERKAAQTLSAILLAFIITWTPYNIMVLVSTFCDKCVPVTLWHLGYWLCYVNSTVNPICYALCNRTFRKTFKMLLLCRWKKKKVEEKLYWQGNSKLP
Outline: (§1)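 Membranes from CHO cells stably expressing human hm2, hm4 or hm5 receptors, at 70, 50 and 25 µg/mL protein respectively. 0.2 nM [3H]NMS displaced by unlabelled ligand for 120 min at room temperature, in 25 mM sodium phosphate with 5 mM MgCl2, pH 7.4. Rapid filtration, then scintillation counting. Mean of at least three experiments.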

[2] = target: T2, Muscarinic acetylcholine receptor M1 (Homo sapiens, UniProt P11229); assay: Binding affinity to cloned human muscarinic M1 receptor expressed in CHO cells; format: cell-based
T2 sequence (P11229 whole entry): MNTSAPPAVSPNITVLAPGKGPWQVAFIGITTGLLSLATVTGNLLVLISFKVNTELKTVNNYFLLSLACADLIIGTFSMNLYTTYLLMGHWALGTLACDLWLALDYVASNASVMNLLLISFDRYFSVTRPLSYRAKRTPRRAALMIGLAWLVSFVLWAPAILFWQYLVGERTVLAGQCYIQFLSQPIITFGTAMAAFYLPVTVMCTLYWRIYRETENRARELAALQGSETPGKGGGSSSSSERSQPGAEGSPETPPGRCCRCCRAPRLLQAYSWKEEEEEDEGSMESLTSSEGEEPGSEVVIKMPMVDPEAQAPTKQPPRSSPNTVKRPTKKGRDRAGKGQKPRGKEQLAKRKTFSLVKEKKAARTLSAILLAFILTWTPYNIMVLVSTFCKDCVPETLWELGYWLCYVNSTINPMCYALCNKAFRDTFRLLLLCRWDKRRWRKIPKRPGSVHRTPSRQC

[3] = target: T3, Muscarinic acetylcholine receptor M2 (Homo sapiens, UniProt P08172); assay: Binding affinity to cloned human muscarinic M2 receptor expressed in CHO cells; format: cell-based; outline: as §1
T3 sequence (P08172 whole entry): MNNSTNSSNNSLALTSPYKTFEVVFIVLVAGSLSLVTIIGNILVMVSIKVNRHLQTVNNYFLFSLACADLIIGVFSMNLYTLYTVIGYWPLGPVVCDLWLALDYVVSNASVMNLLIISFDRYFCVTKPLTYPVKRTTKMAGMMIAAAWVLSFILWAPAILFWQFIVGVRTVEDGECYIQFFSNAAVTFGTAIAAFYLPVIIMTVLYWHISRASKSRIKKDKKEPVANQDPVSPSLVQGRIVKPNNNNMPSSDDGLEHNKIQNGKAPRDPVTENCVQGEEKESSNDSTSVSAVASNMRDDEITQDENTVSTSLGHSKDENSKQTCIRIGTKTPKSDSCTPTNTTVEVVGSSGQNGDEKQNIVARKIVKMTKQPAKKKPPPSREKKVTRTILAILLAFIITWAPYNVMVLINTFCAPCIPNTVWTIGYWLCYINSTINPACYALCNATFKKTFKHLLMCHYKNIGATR

[4] = target: Muscarinic acetylcholine receptor M3 (Homo sapiens, UniProt P20309); assay: Binding affinity to cloned human muscarinic M3 receptor expressed in CHO cells; format: cell-based
[5] = target: T4, Muscarinic acetylcholine receptor M4 (Homo sapiens, UniProt P08173); assay: Binding affinity to cloned human muscarinic M4 receptor expressed in CHO cells; format: cell-based; outline: as §1
T4 sequence (P08173 whole entry): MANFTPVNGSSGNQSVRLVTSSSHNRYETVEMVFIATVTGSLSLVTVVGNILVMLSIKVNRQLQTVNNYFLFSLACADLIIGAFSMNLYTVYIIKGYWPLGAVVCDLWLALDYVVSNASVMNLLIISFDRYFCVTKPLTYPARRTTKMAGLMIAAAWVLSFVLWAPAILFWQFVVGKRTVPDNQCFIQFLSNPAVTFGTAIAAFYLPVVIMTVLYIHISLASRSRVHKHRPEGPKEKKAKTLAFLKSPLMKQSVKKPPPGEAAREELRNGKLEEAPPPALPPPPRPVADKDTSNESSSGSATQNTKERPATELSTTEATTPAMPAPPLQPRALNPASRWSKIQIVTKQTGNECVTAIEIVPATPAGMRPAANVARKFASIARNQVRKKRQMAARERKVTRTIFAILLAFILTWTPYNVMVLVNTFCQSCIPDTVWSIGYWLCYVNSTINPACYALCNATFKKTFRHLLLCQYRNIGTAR

[6] = target: T5, Muscarinic acetylcholine receptor M1 (Homo sapiens) (UniProt P11229); assay: Antagonist affinity at muscarinic M1 receptor in rabbit vas deferens; format: functional, tissue-based; conditions: Oryctolagus cuniculus, target entry is the homologue from another species
T5 sequence (whole entry): T2 sequence (P11229 whole entry)
Outline: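 Field-stimulated (0.1 ms, 2 Hz, 10-15 V), contractions recorded isometrically after 1 h equilibration. Cumulative dose-response curves against p-Cl-McN-A-343 reference. Antagonists incubated 60 min before the repeat curve. Reported as pD2 (-log ED50) with intrinsic activity, or as pKb.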

[7] = target: T6, Muscarinic acetylcholine receptor M2 (Homo sapiens) (UniProt P08172); assay: Agonist potency at muscarinic M2 receptor in guinea pig atrium; format: functional, tissue-based; conditions: Cavia porcellus; Cardiac atrium; target entry is the homologue from another species
T6 sequence (whole entry): T3 sequence (P08172 whole entry)
Outline: (§2)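 Guinea pig left atria in PSS at 30 °C, paced by square-wave pulses (1 ms, 1 Hz, 5-10 V). Inotropic force recorded isometrically after 2 h equilibration, with cumulative dose-response curves to arecaidine propargyl ester as reference. Antagonists incubated 60 min after a 30 min wash, then the curve was repeated. Values given as pD2 with intrinsic activity, or as pKb.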

[8] = target: Muscarinic acetylcholine receptor M3 (Cavia porcellus) (UniProt Q8VH26); assay: Agonist potency at muscarinic M3 receptor in guinea pig ileum; format: functional, tissue-based
Outline: (§3)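 Isolated guinea pig tissue contractions, measured against arecaidine propargyl ester control curves. Agonists: cumulative dose-response curve after a 30 min wash, responses as % of the control maximum. Antagonists: 60 min incubation, then a new agonist curve. Parallel time-control tissues were run. Values expressed as pD2 (-log ED50) with intrinsic activity, or as pKb (-log Kb).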

[9] = target: Muscarinic acetylcholine receptor M3 (Cavia porcellus) (UniProt Q8VH26); assay: Antagonist affinity at muscarinic M3 receptor in guinea pig ileum; format: functional, tissue-based; outline: as §3
[10] = target: T7, Muscarinic acetylcholine receptor M4 (Homo sapiens) (UniProt P08173); assay: Antagonist affinity at muscarinic M4 receptor in guinea pig lung strips; format: functional; conditions: Cavia porcellus, target entry is the homologue from another species; outline: as §3
T7 sequence (whole entry): T4 sequence (P08173 whole entry)

[11] = target: T6, Muscarinic acetylcholine receptor M2 (Homo sapiens); assay: Efficacy of agonist at muscarinic M2 receptor in guinea pig atrium as ratio of Ka/ED50; format: functional, tissue-based; conditions: Cavia porcellus; Cardiac atrium; target entry is the homologue from another species
Outline: (§4)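 Functional affinity constants (Ka) obtained in the atrium and ileum preparations. Full agonists: Furchgott-Bursztyn method. Partial agonists: Waud method, comparing their concentration-response curves with arecaidine propargyl ester, with equieffective concentrations read graphically. Ka was then related to ED50.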

[12] = target: T6, Muscarinic acetylcholine receptor M2 (Homo sapiens); assay: Antagonist affinity at muscarinic M2 receptor in guinea pig atrium; format: functional, tissue-based; conditions: Cavia porcellus; Cardiac atrium; target entry is the homologue from another species; outline: as §2
[13] = target: Muscarinic acetylcholine receptor M3 (Cavia porcellus) (UniProt Q8VH26); assay: Efficacy of agonist at muscarinic M3 receptor in guinea pig ileum as ratio of Ka/ED50; format: functional, tissue-based; outline: as §4

Sequence of Muscarinic acetylcholine receptor M3 (P20309 whole entry): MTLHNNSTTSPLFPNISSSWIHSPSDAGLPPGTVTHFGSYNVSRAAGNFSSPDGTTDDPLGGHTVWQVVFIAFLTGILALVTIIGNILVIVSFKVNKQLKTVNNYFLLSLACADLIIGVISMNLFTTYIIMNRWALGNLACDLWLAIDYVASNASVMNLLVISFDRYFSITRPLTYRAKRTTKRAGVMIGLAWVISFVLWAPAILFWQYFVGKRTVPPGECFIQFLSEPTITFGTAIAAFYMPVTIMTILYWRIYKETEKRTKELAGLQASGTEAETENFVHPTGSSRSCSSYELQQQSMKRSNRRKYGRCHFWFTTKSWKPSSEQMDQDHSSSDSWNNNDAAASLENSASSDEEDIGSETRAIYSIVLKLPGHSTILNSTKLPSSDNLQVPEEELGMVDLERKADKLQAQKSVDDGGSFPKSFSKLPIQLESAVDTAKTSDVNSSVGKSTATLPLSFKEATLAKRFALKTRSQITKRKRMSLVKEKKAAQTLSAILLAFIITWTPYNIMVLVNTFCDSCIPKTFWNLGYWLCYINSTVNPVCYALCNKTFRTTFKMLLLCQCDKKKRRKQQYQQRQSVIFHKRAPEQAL
Sequence of Muscarinic acetylcholine receptor M3 (Cavia porcellus) (Q8VH26 1-587): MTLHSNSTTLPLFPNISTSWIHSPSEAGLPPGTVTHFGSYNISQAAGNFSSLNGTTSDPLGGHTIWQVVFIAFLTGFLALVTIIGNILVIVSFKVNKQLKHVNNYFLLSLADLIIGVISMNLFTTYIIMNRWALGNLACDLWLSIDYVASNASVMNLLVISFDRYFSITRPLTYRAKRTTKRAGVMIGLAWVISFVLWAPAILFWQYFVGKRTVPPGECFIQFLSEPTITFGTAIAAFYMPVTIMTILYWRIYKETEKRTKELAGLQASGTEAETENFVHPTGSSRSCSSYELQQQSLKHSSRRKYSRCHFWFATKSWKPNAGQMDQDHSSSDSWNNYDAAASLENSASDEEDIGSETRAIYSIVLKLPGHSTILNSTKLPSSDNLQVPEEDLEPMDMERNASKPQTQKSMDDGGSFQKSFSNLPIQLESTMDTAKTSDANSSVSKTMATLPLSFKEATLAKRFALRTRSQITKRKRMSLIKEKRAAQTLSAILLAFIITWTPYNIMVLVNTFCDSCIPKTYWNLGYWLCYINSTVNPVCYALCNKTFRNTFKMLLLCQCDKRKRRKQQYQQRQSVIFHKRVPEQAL

C[C@@H]1O[C@H]([C@@H]2CCC[N+]2(C)C)C[S@+]1[O-]
Ki [1]: > 100 µM
Ki [2]: > 100 µM
Ki [3]: 51.3 µM
Ki [4]: > 100 µM
Ki [5]: > 100 µM
pKb [6]: < 5
-logKa [7]: 6.13
Activity [7]: 0.41
pD2 [7]: 7.65
Activity [8]: 0
pKb [9]: < 5
pKb [10]: < 5
Ratio [11]: 84

C[C@@H]1O[C@H]([C@H]2CCCN2C)C[S@+]1[O-]
Ki [1]: > 100 µM
Ki [2]: > 100 µM
Ki [3]: > 100 µM
Ki [4]: > 100 µM
Ki [5]: > 100 µM

C[C@H]1O[C@@H]([C@H]2CCCN2C)C[S@+]1[O-]
Ki [1]: > 100 µM
Ki [2]: > 100 µM
Ki [3]: > 100 µM
Ki [4]: > 100 µM
Ki [5]: > 100 µM

C[C@H]1O[C@@H]([C@@H]2CCC[N+]2(C)C)C[S@@+]1[O-].[I-] (stereo in doubt; (-)-8)
Ki [1]: > 100 µM
Log Ki ([2]; cho): < -4
Ki [3]: > 100 µM
Log Ki ([4]; cho): < -4
Log Ki ([5]; cho): < -4

C[C@H]1O[C@@H]([C@@H]2CCC[N+]2(C)C)C[S@@+]1[O-] (stereo in doubt; (-)-6) [listing 1 of 2 here]
Ki [1]: > 100 µM
Ki [2]: > 100 µM
Ki [3]: 28.8 µM
Ki [4]: > 100 µM
Ki [5]: > 100 µM

C[C@H]1O[C@@H]([C@@H]2CCC[N+]2(C)C)C[S@@+]1[O-] (stereo in doubt; (-)-6) [listing 2 of 2 here]
pKb [6]: < 5
Activity [7]: 0
pKb [12]: < 5
Activity [8]: 0
pKb [9]: < 5
pKb [10]: < 5

C[C@@H]1O[C@H]([C@@H]2CCC[N+]2(C)C)C[S@@+]1[O-]
Ki [1]: 33.9 µM
Ki [2]: 93.3 µM
Ki [3]: 15.5 µM
Ki [4]: 33.9 µM
Ki [5]: 46.8 µM
pKb [6]: < 5
-logKa [7]: 4.64
Activity [7]: 0.56
pD2 [7]: 6.37
-logKa [8]: 4.59
Activity [8]: 0.54
pD2 [8]: 4.62
pKb [10]: < 5
Ratio [11]: 58
Ratio [13]: 1

C[C@H]1O[C@@H]([C@@H]2CCC[N+]2(C)C)C[S@@+]1[O-] (stereo in doubt; (+)-7)
pKb [6]: < 5
Activity [7]: 0
pKb [12]: < 5
Activity [8]: 0
pKb [9]: < 5
pKb [10]: < 5

C[C@H]1O[C@@H]([C@H]2CCCN2C)C[S@@+]1[O-]
Ki [1]: > 100 µM
Ki [2]: > 100 µM
Ki [3]: > 100 µM
Ki [4]: > 100 µM
Ki [5]: > 100 µM
